The values that follow come from ChEMBL document CHEMBL1208664, “Structure-activity relationship studies of acridones as potential antipsoriatic agents. 1. Synthesis and antiproliferative activity of simple N-unsubstituted 10H-acridin-9-ones against human keratinocyte growth” (Eur J Med Chem, 2010).

Usually IC50 stands for the point on the concentration scale where inhibition reaches its midpoint. By EC50 is commonly meant the midpoint of the concentration-response curve.

The test system of test [1] is HaCaT. The test can be described thus: Antiproliferative activity against human HaCaT cells after 48 hrs by phase contrast microscopy. It is filed as functional, cell-based. The procedure, abridged:
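HaCaT keratinocytes were treated for 48 h, then dispersed cells were counted under phase-contrast microscopy. Inhibition = (1 − test/control) × 100, with test mean N=3 against control N=6–8. Significance was by Student's t-test.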

For test [2], the system named is Radical scavenging activity. The test can be described thus: Antioxidant activity assessed as DPPH free radical scavenging activity after 30 mins. The conditions noted are these: in the assay text read “after 20 mins” for “after 30 mins”. Format: functional. A digest of the protocol:
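Test compound in EtOH was mixed with an equal volume of DPPH in EtOH. The mix was shaken 30 s, held in the dark at RT for 20 min, shaken again 30 s, and the drop in absorbance at 520 nm was read. Scavenging % = (1 − test/control absorbance) × 100, with test N=3 and control N=8. EC50 came from nonlinear regression. NDGA and α-tocopherol were positive controls.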

Test [3] deals with HaCaT. The test can be described thus: Antiproliferative activity against human HaCaT cells assessed as LDH release at 2 uM after 4 hrs by UV method. (In general: LDH in the medium is a marker of cell lysis.)

SMILES strings stand for the structures.

On to `O=C(c1ccccc1)c1ccc2[nH]c3ccccc3c(=O)c2c1O`, for which the IC50 in test [1] came to 1.6 µM. In test [2], the EC50 was > 60 µM. For the same compound, the Activity in test [3] was found to be 88.9 mU/ml.

As for `CC(Cc1ccc(O)c(O)c1)C(C)Cc1ccc(O)c(O)c1` (stereo not given) [NORDIHYDROGUAIARETIC ACID], in test [2], the IC50 worked out at 4.2 µM.

Consider `COc1ccc2c(=O)c3c(OC)cccc3[nH]c2c1`, for which, in test [1], the IC50 was > 50 µM.

Take `COc1ccc(O)c2c(=O)c3ccccc3[nH]c12`: half-maximal inhibition in test [1] (IC50) required 17.5 µM. Further, the EC50 in test [2] was > 60 µM.

Consider `Cc1cccc2nc3cc(O)cc(O)c3c(O)c12`, for which the IC50 in test [1] came out at 0.8 µM. In addition, the EC50 in test [2] is > 60 µM. The Activity in test [3] amounted to 71.5 mU/ml.

For `N#Cc1ccc(O)c2c(=O)c3ccccc3[nH]c12`, in test [1], the midpoint of inhibition, the IC50, lay at 27.9 µM. For the same compound, in test [2], the EC50 is > 60 µM.

Consider `COC(=O)c1ccc(OC)c2c(=O)c3ccccc3[nH]c12`, for which inhibition in test [1] was half-maximal at 10.8 µM (IC50). The EC50 in test [2] is > 60 µM. For the same compound, the Activity in test [3] was 63.7 mU/ml.

For the compound `O=c1c2c(O)cccc2[nH]c2cc(O)cc(O)c12`, in test [1], the IC50 is 2 µM. Besides, the EC50 in test [2] was > 60 µM. The Activity in test [3] was determined as 69.3 mU/ml.

As for `O=C1c2c(O)cccc2Cc2cccc(O)c21` [ANTHRALIN], the EC50 in test [2] came out at 16.7 µM. Further, the Activity in test [3] is 122.8 mU/ml.

For the compound `COc1ccc(Cl)c2[nH]c3ccccc3c(=O)c12`, in test [1], inhibition was half-maximal at 43.8 µM (IC50). Further, in test [2], the EC50 is > 60 µM.

Consider `COc1ccc(OC)c2c(=O)c3c(OC)cccc3[nH]c12`, for which the IC50 in test [1] is > 50 µM. In addition, the EC50 in test [2] was > 60 µM.

For `O=c1c2ccccc2[nH]c2cc(O)ccc12`, the IC50 in test [1] is > 50 µM.

Consider `COc1ccc(C(=O)O)c2[nH]c3ccccc3c(=O)c12`, for which the IC50 in test [1] was > 50 µM. Further, the EC50 in test [2] was > 60 µM.

For the compound `Nc1ccc(O)c2c(=O)c3ccccc3[nH]c12`, the IC50 in test [1] is > 50 µM. Moreover, the EC50 in test [2] worked out at 7.6 µM.

For `O=c1c2ccccc2[nH]c2c(O)cccc12`, in test [1], the IC50 is > 50 µM. Also, the EC50 in test [2] came out at 6.8 µM.

In test [1], `COC(=O)c1ccc(O)c2c(=O)c3ccccc3[nH]c12` gave an IC50 of 5.2 µM. The EC50 in test [2] was > 60 µM. The Activity in test [3] was found to be 58.8 mU/ml.

As to `COc1ccc(C#N)c2[nH]c3ccccc3c(=O)c12`, the IC50 in test [1] is > 50 µM. Also, the EC50 in test [2] is > 60 µM.

In the case of `COc1cc(O)c2c(O)c3cccc(OC)c3nc2c1`, the IC50 in test [1] was determined as 34.3 µM.

Regarding `COc1cc(OC)c2c(=O)c3c(OC)cccc3[nH]c2c1`, in test [1], the IC50 stood at 45.3 µM.

Compound `O=c1c2ccccc2[nH]c2cc(OCc3ccccc3)cc(O)c12` displayed an IC50 in test [1] of 47.8 µM.

With `CC(=O)c1ccc2[nH]c3ccccc3c(=O)c2c1O`, the IC50 in test [1] stood at 17.1 µM. In test [2], the EC50 is > 60 µM.

The compound `COc1cc(O)c2c(=O)c3ccccc3[nH]c2c1` yielded an IC50 in test [1] of 46.3 µM.

Consider `COc1ccc2[nH]c3cccc(OC)c3c(=O)c2c1`, for which, in test [1], the IC50 was > 50 µM.

For `Cc1c(C)c2c(c(C)c1O)CC[C@@](C)(CCC[C@H](C)CCC[C@H](C)CCCC(C)C)O2` [ALPHA-TOCOPHEROL], the IC50 in test [2] was found to be 8.2 µM.

Take `COc1ccc(C)c2[nH]c3ccccc3c(=O)c12`: 46.7 µM corresponded to half-maximal inhibition in test [1] (IC50). Also, in test [2], the EC50 is > 60 µM.

On to `COc1cccc2[nH]c3ccccc3c(=O)c12`, for which the IC50 in test [1] is > 50 µM. Besides, the EC50 in test [2] was > 60 µM.

The compound `O=c1c2ccccc2[nH]c2c(O)ccc(O)c12` gave an IC50 in test [1] of 10 µM. In addition, in test [2], the EC50 was found to be 8.8 µM. In test [3], the Activity is 61.2 mU/ml.

Take `O=c1c2ccccc2[nH]c2cc(O)cc(O)c12`: 19.8 µM corresponded to half-maximal inhibition in test [1] (IC50). Besides, the EC50 in test [2] is > 60 µM.

`Cc1cc(O)cc2[nH]c3ccccc3c(=O)c12` displayed an IC50 in test [1] of 27.3 µM.

Take `NC(=O)c1ccc(O)c2c(=O)c3ccccc3[nH]c12`: the IC50 in test [1] turned out to be 4.7 µM. Also, in test [2], the EC50 was > 60 µM. For the same compound, the Activity in test [3] is 68.1 mU/ml.

On to `COc1ccc2c(=O)c3ccccc3[nH]c2c1`, for which the IC50 in test [1] is > 50 µM.

As for `O=c1c2ccccc2[nH]c2cc(OCCc3ccccc3)cc(O)c12`, the IC50 in test [1] stood at 21 µM.

For the compound `COc1ccc(N)c2[nH]c3ccccc3c(=O)c12`, in test [1], the IC50 is > 50 µM. For the same compound, the EC50 in test [2] stood at 7.7 µM.

Compound `Cc1ccc(O)c2c(=O)c3ccccc3[nH]c12` yielded an IC50 in test [1] of 25.7 µM. In test [2], the EC50 was > 60 µM.

Compound `O=c1c2ccccc2[nH]c2c(Cl)ccc(O)c12` came in with an IC50 in test [1] of 26.3 µM. Besides, the EC50 in test [2] was > 60 µM.

For `O=c1c2ccccc2[nH]c2cccc(O)c12`, in test [1], the IC50 is > 50 µM. Further, the EC50 in test [2] was > 60 µM.

`O=c1c2cccc(O)c2[nH]c2cc(O)cc(O)c12`: in test [1], the IC50 was determined as 8.4 µM. Also, the EC50 in test [2] turned out to be 15 µM. Besides, the Activity in test [3] was determined as 69.9 mU/ml.

Regarding `COc1cccc2[nH]c3cccc(OC)c3c(=O)c12`, in test [1], the IC50 is > 50 µM.

In turn, `O=c1c2cc(O)ccc2[nH]c2cccc(O)c12` showed an IC50 in test [1] of 48.8 µM. In addition, the EC50 in test [2] is 3.9 µM.

As to `Cc1cc(O)c2c(=O)c3ccccc3[nH]c2c1`, the IC50 in test [1] is > 50 µM.

`COc1cccc2c(=O)c3ccccc3[nH]c12`: the IC50 in test [1] is > 50 µM. Further, the EC50 in test [2] is > 60 µM.

As for `COc1ccc(O)c2c(=O)c3c(O)cccc3[nH]c12`, the IC50 in test [1] was > 50 µM. In test [2], the EC50 is > 60 µM.

Consider `COc1ccc(OC)c2c(=O)c3ccccc3[nH]c12`, for which the IC50 in test [1] is > 50 µM. Moreover, the EC50 in test [2] is > 60 µM.

For the compound `O=c1c2ccc(O)cc2[nH]c2cccc(O)c12`, inhibition in test [1] was half-maximal at 4.5 µM (IC50). For the same compound, the EC50 in test [2] was > 60 µM. Further, in test [3], the Activity worked out at 77.7 mU/ml.

For `O=C(Oc1cccc2[nH]c3ccccc3c(=O)c12)c1ccccc1`, half-maximal inhibition in test [1] (IC50) required 12.4 µM. For the same compound, in test [2], the EC50 is > 60 µM.

As for `O=c1c2ccccc2[nH]c2ccc(O)cc12`, the IC50 in test [1] is > 50 µM. The EC50 in test [2] came to 2.7 µM.

In turn, `O=c1c2c(O)cccc2[nH]c2cccc(O)c12` registered an IC50 in test [1] of 39.5 µM. Moreover, in test [2], the EC50 was > 60 µM.

For `COc1ccc(C(N)=O)c2[nH]c3ccccc3c(=O)c12`, the IC50 in test [1] was determined as 8.8 µM. Further, the EC50 in test [2] was > 60 µM. For the same compound, the Activity in test [3] is 66.5 mU/ml.

Turning to `Cc1cccc2c(O)c3c(O)cc(O)cc3nc12`, the IC50 in test [1] was > 50 µM.

`CC(=O)Oc1cccc2[nH]c3ccccc3c(=O)c12` returned an IC50 in test [1] of 21.5 µM.

Consider `COc1cccc2[nH]c3cc(O)cc(O)c3c(=O)c12`, for which the IC50 in test [1] was found to be 28.3 µM.

Take `O=c1c2ccccc2[nH]c2c([N+](=O)[O-])ccc(O)c12`: the IC50 in test [1] was determined as 47.3 µM. Moreover, in test [2], the EC50 is > 60 µM.

For the compound `Cc1ccc2c(=O)c3c(O)cc(O)cc3[nH]c2c1`, the IC50 in test [1] was > 50 µM.

For the compound `COc1ccc([N+](=O)[O-])c2[nH]c3ccccc3c(=O)c12`, the IC50 in test [1] was > 50 µM. For the same compound, the EC50 in test [2] was > 60 µM.

On to `COc1cccc2c(O)c3c(O)cc(O)cc3nc12`, for which the IC50 in test [1] amounted to 21.3 µM.

As for `O=C(O)c1ccc(O)c2c(=O)c3ccccc3[nH]c12`, half-maximal inhibition in test [1] (IC50) was put at 49.2 µM. For the same compound, the EC50 in test [2] was > 60 µM.

Consider `COc1cc(OC)c2c(=O)c3ccccc3[nH]c2c1`, for which, in test [1], the IC50 was > 50 µM.

Consider `COc1ccc2[nH]c3ccccc3c(=O)c2c1`, for which, in test [1], the IC50 is > 50 µM.
